# E-selectin induc – E-selectin induction in HUVECs, primary screen, imaging, HUVEC, immunofluorescence imaging, single point; P16581; normalized: neutral wells 0, TNF-alpha wells 100; activation, % at 7.58 µM; 260,000 compounds, 0.37% hits; AID 686992, 2013;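 active = mean E-selectin-positive cell signal at least 10% of the positive control, reached in at least 60% of replicates, without over 20% cell loss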
# Target sequence (P16581 whole entry, looked up): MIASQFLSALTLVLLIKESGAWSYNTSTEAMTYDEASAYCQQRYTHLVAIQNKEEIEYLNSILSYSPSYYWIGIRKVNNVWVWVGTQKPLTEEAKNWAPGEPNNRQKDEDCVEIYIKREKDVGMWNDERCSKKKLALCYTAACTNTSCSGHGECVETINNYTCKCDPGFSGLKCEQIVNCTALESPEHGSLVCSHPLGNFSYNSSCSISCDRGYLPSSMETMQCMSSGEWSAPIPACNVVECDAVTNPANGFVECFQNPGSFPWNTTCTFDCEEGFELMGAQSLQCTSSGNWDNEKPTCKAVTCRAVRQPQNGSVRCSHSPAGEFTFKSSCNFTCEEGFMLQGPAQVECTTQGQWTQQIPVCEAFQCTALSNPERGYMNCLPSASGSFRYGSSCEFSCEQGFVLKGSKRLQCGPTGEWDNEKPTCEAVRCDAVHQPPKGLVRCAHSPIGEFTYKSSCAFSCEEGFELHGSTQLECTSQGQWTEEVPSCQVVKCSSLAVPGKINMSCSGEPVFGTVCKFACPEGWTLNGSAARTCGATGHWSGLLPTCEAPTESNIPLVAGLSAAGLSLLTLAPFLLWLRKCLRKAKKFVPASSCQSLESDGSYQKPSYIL
#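 System: HUVEC / Compound: single concentration / Signal: immunofluorescence imaging / Read-out: percent E-selectin-positive cells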
# DENV2 CPE rescue – inhibitors of DENV2 cytopathic effect, primary screen, cell-based, plate reader, single concentration. DENV2-infected cells, cytopathic effect rescue. CPE inhibition, % at 9.99 µM. AID 651640, 2012. 350,000 compounds, 1.7% hits; in the data active = CPE inhibition above about 20%, passing the limit was not always enough; tested in BHK-21 cells;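 also: 0% = median of neutral control wells and 100% = median of positive control wells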
# SIRT5 block – SIRT5 desuccinylase inhibitors, primary screen, biochemical, fluorescence imaging, single point, set 5; NAD-dependent protein deacylase sirtuin-5, mitochondrial (Homo sapiens), Q9NXA8; Purified SirT5, succinyl-peptide AMC, trypsin-coupled fluorescence; AID 652115, 2013; 330,000 compounds, 1.1% hits; inhibition, % at 15 µM; in the data active = inhibition above about 15%
# * hit, by the source's call; ? = inconclusive; / = no result shown. In the library only some 2.9% were active in any assay of this set; here they are far more common.
SMILES,E-selectin induc,DENV2 CPE rescue,SIRT5 block
COc1ccc(CN2[C@H](CO)[C@@H]3c4ccccc4N(C(=O)Nc4ccccc4)C[C@@H]32)cc1,0,-5,2
C[C@H]1CN([C@@H](C)CO)C(=O)c2cc(NC(=O)Cn3cnnn3)ccc2O[C@H]1CN(C)S(=O)(=O)c1ccccc1,36*,-7,-1
OC(Cc1ccccc1Br)c1ncc(-c2ccc(Cl)cc2)[nH]1 (stereo not drawn),159*,-5,1
C[C@H](NC(=O)CCCOc1ccc(Cl)cc1Cl)c1nnc2ccccn12,1,41*,-4
COCC(=O)N1[C@@H](C#N)[C@@H](c2ccccc2-c2cccc(C)c2)[C@@H]1CO,0,0,-3
Cc1ccc(S(=O)(=O)N2CCCN(C(=O)c3ccc(-n4nccc4C)cc3)CC2)cc1,-1,-5,-11
COc1ccc(/C=C2/C(=O)C(C)(C(C)C)CCC2C)cc1 (stereo not drawn),/,-7,-7
O=C(CCCN1C(=O)/C(=C/c2cccs2)SC1=S)Nc1cccnc1,22,5,-2
Cc1ccc(/C=N/NC(=O)c2ccc(-n3cnnn3)cc2)cc1,0,32*,-2
NC(=O)c1ccc(NS(=O)(=O)c2ccc3ccccc3c2)cc1,0,-1,4
CCC(CO)Oc1cc(NCc2ccccc2C(F)(F)F)c2ncn(C(C)C)c2c1 (stereo not drawn),0,-2,/
O=C(/C=C1\OCc2ccccc21)OCc1ccccc1,0,-13,15*
COc1ccc(CN(C)C[C@H]2Oc3c(NC(=O)Nc4ccc(F)cc4)cccc3C(=O)N([C@@H](C)CO)C[C@H]2C)cc1,17,10,-1
O=C1CN(Cc2ccc(F)cc2)C[C@@H]2[C@@H](c3ccc(-c4cccnc4)cc3)[C@@H](CO)N12,0,2,-1
C[C@@H]1CN([C@H](C)CO)C(=O)c2cc(NS(=O)(=O)c3cn(C)cn3)ccc2O[C@H]1CN(C)CC1CCCCC1,0,-4,17*
COc1cc(NS(=O)(=O)c2ccc(Nc3nc(-c4cccc([N+](=O)[O-])c4)cs3)cc2)nc(OC)n1,0,-6,19*
C#CCNC(=O)C[C@@H]1C[C@@]2(C(=O)OC)CCCCC=C2N(CCC2=CCCCC2)C1=O,0,?,4
COc1ccc(OC)c(-c2cc(C(=O)NC3CCCC3)c3ccccc3n2)c1,0,36*,0
O=C1CCC(=O)N(O)CCCCCNC(=O)CCC(=O)N(O)CCCCNC(=O)CCC(=O)N(O)CCCCCN1,/,87*,/
Cc1nn(C(C)(C)C)c(NC(=O)c2ccc(Cl)cc2)c1Br,0,-6,/
CC(C)(C)NC(=O)C1c2ccccc2OCC(=O)N1Cc1ccccn1 (stereo not drawn),/,7,-9
Cc1ccc(NC(=O)CN(C)C(=O)c2ccc(NS(=O)(=O)c3ccc4[nH]c(=O)[nH]c4c3)cc2)cc1,4,-1,0
C[C@H]1CN([C@@H](C)CO)S(=O)(=O)c2ccc(C#CC3CC3)cc2O[C@H]1CN(C)C(=O)c1ccccn1,0,5,30*
Cc1cccc(/C=C2/SC(=O)N(Cc3ccccc3)C2=O)n1,/,12,-2
CN(C)CC#Cc1cccc(-c2nc(C(=O)N[C@@H]3CCN(Cc4ccccc4)C3)cc3c2[C@H](CCO)N(S(=O)C(C)(C)C)C3)c1 (stereo partly drawn),/,48*,1

# Compound activity deposited in PubChem by Broad Institute.
